In ChEMBL document CHEMBL1131139, “Synthesis and antibacterial activity of ketolides (6-O-methyl-3-oxoerythromycin derivatives): a new class of antibacterials highly potent against macrolide-resistant and -susceptible respiratory pathogens” (1998):
Converted amounts (≈) assume the structure as drawn.

Assays:
Enterococcus [1] = experiment: In vitro inhibitory activity against enterococci EryRc (13); format: functional
Enterococcus [2] = experiment: In vitro inhibitory activity against enterococci EryRi (19); format: functional
Escherichia coli = experiment: In vitro inhibitory activity against Escherichia coli (250 UC5); format: functional
How it was run: (§1)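 Two-fold agar dilution on Mueller-Hinton agar (pH 7.4). Inoculum from overnight plate cultures suspended in Mueller-Hinton broth, adjusted to 10^9 CFU/mL, diluted 1:200 and spotted by multipoint inoculator at about 10^4 CFU/spot. Plates incubated 37 °C for 20 h. MIC taken as lowest concentration with no visible growth.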

Haemophilus influenzae [3] = experiment: In vitro inhibitory activity against Haemophilus influenzae (351CB12); format: functional; how it was run: as §1
Haemophilus influenzae [4] = experiment: In vitro inhibitory activity against Haemophilus influenzae (351HT3); format: functional; how it was run: as §1
Haemophilus [5] = experiment: In vitro inhibitory activity against Haemophilus AmpR (37); format: functional
Haemophilus [6] = experiment: In vitro inhibitory activity against Haemophilus AmpS (43); format: functional
Haemophilus influenzae [7] = experiment: (§2) In Vivo evaluation for its effective dose against Haemophilus influenzae (351RD7 AmpR beta (+)); format: functional
How it was run: (§3)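 Male Charles River CD1 mice, 20-22 g, 10 per dose group, infected intraperitoneally with 0.5 mL diluted overnight broth culture (physiological buffer or 5% hog mucine) at 10-100 times the minimal lethal dose. Compound suspended in carboxymethylcellulose, 0.5 mL given orally immediately and 4 h postinfection. Survival followed 8-10 days; ED50 (unitary dose protecting 50% from death) by Litchfield-Wilcoxon probit method.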

Haemophilus influenzae [8] = experiment: (§4) In Vivo evaluation for its effective dose against Haemophilus influenzae (351GR1); format: functional; how it was run: as §3
Haemophilus influenzae [9] = experiment: (§5) In Vivo evaluation for its effective dose against Haemophilus influenzae (351TO19 AmpR beta (-)); format: functional; how it was run: as §3
Staphylococcus aureus [10] = experiment: (§6) In Vivo evaluation for its effective dose against Staphylococcus aureus (011GO25 EryRi.; format: functional; how it was run: as §3
Staphylococcus aureus [11] = experiment: (§7) In Vivo evaluation for its effective dose against Staphylococcus aureus (011UC4).; format: functional; how it was run: as §3
Streptococcus pneumoniae [12] = experiment: (§8) In Vivo evaluation for its effective dose against Streptococcus pneumoniae (030Cr29 EryRc); format: functional; how it was run: as §3
Streptococcus pneumoniae [13] = experiment: (§9) In Vivo evaluation for its effective dose against Streptococcus pneumoniae (030MV2 EryRc); format: functional; how it was run: as §3
Streptococcus pneumoniae [14] = experiment: (§10) In Vivo evaluation for its effective dose against Streptococcus pneumoniae (030RO1 EryRi); format: functional; how it was run: as §3
Streptococcus pneumoniae [15] = experiment: (§11) In Vivo evaluation for its effective dose against Streptococcus pneumoniae (030SJ1 EryRc); format: functional; how it was run: as §3
Streptococcus pneumoniae [16] = experiment: (§12) In Vivo evaluation for its effective dose against Streptococcus pneumoniae (030SJ6 EryRc); format: functional; how it was run: as §3
Streptococcus pneumoniae [17] = experiment: (§13) In Vivo evaluation for its effective dose against Streptococcus pneumoniae (032UC1); format: functional; how it was run: as §3
Streptococcus pyogenes [18] = experiment: (§14) In Vivo evaluation for its effective dose against Streptococcus pyogenes (02A1UC1); format: functional; how it was run: as §3
[19] = In vitro inhibitory activity against Pneumococci EryRc (34); format: functional
[20] = In vitro inhibitory activity against Pneumococci PenR (65); format: functional
[21] = system: Staphylococcus epidermidis; experiment: In vitro inhibitory activity against Staphylococcus epidermidis (EryRi 012GO11i); format: functional; how it was run: as §1
Streptococcus sp. [22] = experiment: In vitro inhibitory activity against Streptococci EryR (27); format: functional
Streptococcus sp. [23] = experiment: In vitro inhibitory activity against Streptococci EryRi (98); format: functional
Staphylococcus sp. [24] = experiment: In vitro inhibitory activity against Staphylococci EryRi (65); format: functional
Staphylococcus aureus [25] = experiment: In vitro inhibitory activity against Staphylococcus aureus (011UC4); format: functional; how it was run: as §1
Staphylococcus aureus [26] = experiment: In vitro inhibitory activity against Staphylococcus aureus (EryRi 011GO25i); format: functional; how it was run: as §1
Streptococcus pneumoniae [27] = experiment: In vitro inhibitory activity against Streptococcus pneumoniae (032UC1); format: functional; how it was run: as §1
Streptococcus pneumoniae [28] = experiment: In vitro inhibitory activity against Streptococcus pneumoniae (EryRc 030SJ1); format: functional; how it was run: as §1
Streptococcus pneumoniae [29] = experiment: In vitro inhibitory activity against Streptococcus pneumoniae (EryRi 030SJ5i); format: functional; how it was run: as §1
Streptococcus pyogenes [30] = experiment: In vitro inhibitory activity against Streptococcus pyogenes (02A1UC1); format: functional; how it was run: as §1
Staphylococcus aureus [31] = experiment: In vitro inhibitory activity against Staphylococcus aureus (EryRc 011CB20); format: functional; how it was run: as §1
Mus musculus [32] = experiment: as §2; format: functional; how it was run: as §3
Mus musculus [33] = experiment: as §4; format: functional; how it was run: as §3
Mus musculus [34] = experiment: as §5; format: functional; how it was run: as §3
Mus musculus [35] = experiment: as §6; format: functional; how it was run: as §3
Mus musculus [36] = experiment: as §7; format: functional; how it was run: as §3
Mus musculus [37] = experiment: as §8; format: functional; how it was run: as §3
Mus musculus [38] = experiment: as §9; format: functional; how it was run: as §3
Mus musculus [39] = experiment: as §10; format: functional; how it was run: as §3
Mus musculus [40] = experiment: as §11; format: functional; how it was run: as §3
Mus musculus [41] = experiment: as §12; format: functional; how it was run: as §3
Mus musculus [42] = experiment: as §13; format: functional; how it was run: as §3
Mus musculus [43] = experiment: as §14; format: functional; how it was run: as §3
Staphylococcus sp. [44] = experiment: In vitro inhibitory activity against Staphylococci EryRc (13); format: functional
Streptococcus sp [45] = experiment: In vitro inhibitory activity against Streptococci EryR (27)
Streptococcus sp [46] = experiment: as above; remark: listed apart in the source
Streptococcus sp [47] = experiment: In vitro inhibitory activity against Streptococci EryRi (98)
Streptococcus sp [48] = experiment: as above; remark: listed apart in the source

Compound `CC[C@H]1OC(=O)[C@H](C)[C@@H](O[C@H]2C[C@@](C)(OC)[C@@H](O)[C@H](C)O2)[C@H](C)[C@@H](O[C@@H]2O[C@H](C)C[C@H](N(C)C)[C@H]2O)[C@](C)(O)C[C@@H](C)CN(C)[C@H](C)[C@@H](O)[C@]1(C)O` [AZITHROMYCIN] has an MIC50 (Enterococcus [1]) of 10 µg/mL (≈ 13.4 µM), an MIC90 (Enterococcus [1]) of 40 µg/mL (≈ 53.4 µM) and an MIC50 (Enterococcus [2]) of 40 µg/mL (≈ 53.4 µM). The MIC90 (Enterococcus [2]) was 40 µg/mL (≈ 53.4 µM), the MIC (Escherichia coli) was 20 µg/mL (≈ 26.7 µM) and the MIC (Haemophilus influenzae [3]) was 1.2 µg/mL (≈ 1.6 µM). For the same compound, the MIC (Haemophilus influenzae [4]) was 1.2 µg/mL (≈ 1.6 µM), the MIC50 (Haemophilus [5]) was 0.3 µg/mL (≈ 0.401 µM) and the MIC90 (Haemophilus [5]) was 1.2 µg/mL (≈ 1.6 µM). The MIC50 (Haemophilus [6]) was 0.15 µg/mL (≈ 0.2 µM), the MIC90 (Haemophilus [6]) was 1.2 µg/mL (≈ 1.6 µM) and the ED50 (Haemophilus influenzae [7]) was 117 mg/kg. For the same compound, the ED50 (Haemophilus influenzae [8]) was 109 mg/kg, the ED50 (Haemophilus influenzae [9]) was 368 mg/kg and the ED50 (Staphylococcus aureus [10]) was over 100 mg/kg. For the same compound, the ED50 (Staphylococcus aureus [11]) was 60 mg/kg, the ED50 (Streptococcus pneumoniae [12]) was over 100 mg/kg and the ED50 (Streptococcus pneumoniae [13]) was over 100 mg/kg. It also gave an ED50 (Streptococcus pneumoniae [14]) of over 100 mg/kg, an ED50 (Streptococcus pneumoniae [15]) of over 100 mg/kg and an ED50 (Streptococcus pneumoniae [16]) of over 100 mg/kg. The ED50 (Streptococcus pneumoniae [17]) was over 50 mg/kg, the ED50 (Streptococcus pyogenes [18]) was 16 mg/kg and the MIC50 [19] was 40 µg/mL (≈ 53.4 µM). The MIC90 [19] was 40 µg/mL (≈ 53.4 µM), the MIC50 [20] was 2.5 µg/mL (≈ 3.34 µM) and the MIC90 [20] was 40 µg/mL (≈ 53.4 µM). For the same compound, the MIC [21] was 40 µg/mL (≈ 53.4 µM), the MIC50 (Streptococcus sp. [22]) was 10 µg/mL (≈ 13.4 µM) and the MIC90 (Streptococcus sp. [22]) was 40 µg/mL (≈ 53.4 µM). The MIC50 (Streptococcus sp. [23]) was 40 µg/mL (≈ 53.4 µM), the MIC90 (Streptococcus sp. [23]) was 40 µg/mL (≈ 53.4 µM) and the MIC50 (Staphylococcus sp. [24]) was 40 µg/mL (≈ 53.4 µM). It also gave an MIC90 (Staphylococcus sp. [24]) of 40 µg/mL (≈ 53.4 µM), an MIC (Staphylococcus aureus [25]) of 0.3 µg/mL (≈ 0.401 µM) and an MIC (Staphylococcus aureus [26]) of 40 µg/mL (≈ 53.4 µM). For the same compound, the MIC (Streptococcus pneumoniae [27]) was 0.15 µg/mL (≈ 0.2 µM), the MIC (Streptococcus pneumoniae [28]) was 40 µg/mL (≈ 53.4 µM) and the MIC (Streptococcus pneumoniae [29]) was 40 µg/mL (≈ 53.4 µM). It also gave an MIC (Streptococcus pyogenes [30]) of 0.6 µg/mL (≈ 0.801 µM) and an MIC (Staphylococcus aureus [31]) of 40 µg/mL (≈ 53.4 µM).
For `CC[C@H]1OC(=O)[C@H](C)[C@@H](O[C@H]2C[C@@](C)(OC)[C@@H](O)[C@H](C)O2)[C@H](C)[C@@H](O[C@@H]2O[C@H](C)C[C@H](N(C)C)[C@H]2O)[C@](C)(OC)C[C@@H](C)C(=O)[C@H](C)[C@@H](O)[C@]1(C)O` [CLARITHROMYCIN], the MIC50 (Enterococcus [2]) was 1.2 µg/mL (≈ 1.6 µM), the MIC90 (Enterococcus [2]) was 10 µg/mL (≈ 13.4 µM) and the MIC (Escherichia coli) was 40 µg/mL (≈ 53.5 µM). The MIC (Haemophilus influenzae [3]) was 2.5 µg/mL (≈ 3.34 µM), the MIC (Haemophilus influenzae [4]) was 2.5 µg/mL (≈ 3.34 µM) and the MIC50 (Haemophilus [5]) was 2.5 µg/mL (≈ 3.34 µM). The MIC90 (Haemophilus [5]) was 10 µg/mL (≈ 13.4 µM), the MIC50 (Haemophilus [6]) was 1.2 µg/mL (≈ 1.6 µM) and the MIC90 (Haemophilus [6]) was 5 µg/mL (≈ 6.68 µM). For the same compound, the ED50 (Mus musculus [32]) was 109 mg/kg, the ED50 (Mus musculus [33]) was 346 mg/kg and the ED50 (Mus musculus [34]) was 600 mg/kg. It also gave an ED50 (Mus musculus [35]) of over 100 mg/kg, an ED50 (Mus musculus [36]) of 12.6 mg/kg and an ED50 (Mus musculus [37]) of over 100 mg/kg. For the same compound, the ED50 (Mus musculus [38]) was over 100 mg/kg, the ED50 (Mus musculus [39]) was over 100 mg/kg and the ED50 (Mus musculus [40]) was over 100 mg/kg. It also gave an ED50 (Mus musculus [41]) of over 100 mg/kg, an ED50 (Mus musculus [42]) of over 50 mg/kg and an ED50 (Mus musculus [43]) of 16 mg/kg. For the same compound, the MIC50 [19] was 40 µg/mL (≈ 53.5 µM), the MIC90 [19] was 40 µg/mL (≈ 53.5 µM) and the MIC50 [20] was 0.3 µg/mL (≈ 0.401 µM). The MIC90 [20] was 40 µg/mL (≈ 53.5 µM), the MIC [21] was 40 µg/mL (≈ 53.5 µM) and the MIC50 (Staphylococcus sp. [24]) was 40 µg/mL (≈ 53.5 µM). The MIC90 (Staphylococcus sp. [24]) was 40 µg/mL (≈ 53.5 µM), the MIC (Staphylococcus aureus [25]) was 0.3 µg/mL (≈ 0.401 µM) and the MIC (Staphylococcus aureus [26]) was 40 µg/mL (≈ 53.5 µM). The MIC (Streptococcus pneumoniae [27]) was 0.04 µg/mL (≈ 0.0535 µM), the MIC (Streptococcus pneumoniae [28]) was 40 µg/mL (≈ 53.5 µM) and the MIC (Streptococcus pneumoniae [29]) was 40 µg/mL (≈ 53.5 µM). The MIC (Streptococcus pyogenes [30]) was 0.08 µg/mL (≈ 0.107 µM), the MIC50 (Staphylococcus sp. [44]) was 40 µg/mL (≈ 53.5 µM) and the MIC90 (Staphylococcus sp. [44]) was 40 µg/mL (≈ 53.5 µM). The MIC (Staphylococcus aureus [31]) was 40 µg/mL (≈ 53.5 µM), the MIC50 (Streptococcus sp [45]) was 1.2 µg/mL (≈ 1.6 µM) and the MIC90 (Streptococcus sp [46]) was 40 µg/mL (≈ 53.5 µM). The MIC50 (Streptococcus sp [47]) was 40 µg/mL (≈ 53.5 µM) and the MIC90 (Streptococcus sp [48]) was 40 µg/mL (≈ 53.5 µM).
